{
  "source": "paper PMC3361572",
  "about": "(Chemistry & biology, 2012)",
  "key": {"ABHD6": {"biological_target": "T1, ABHD6 (Rattus norvegicus, UniProt Q5XI64)", "T1 sequence (Q5XI64 1-337)": "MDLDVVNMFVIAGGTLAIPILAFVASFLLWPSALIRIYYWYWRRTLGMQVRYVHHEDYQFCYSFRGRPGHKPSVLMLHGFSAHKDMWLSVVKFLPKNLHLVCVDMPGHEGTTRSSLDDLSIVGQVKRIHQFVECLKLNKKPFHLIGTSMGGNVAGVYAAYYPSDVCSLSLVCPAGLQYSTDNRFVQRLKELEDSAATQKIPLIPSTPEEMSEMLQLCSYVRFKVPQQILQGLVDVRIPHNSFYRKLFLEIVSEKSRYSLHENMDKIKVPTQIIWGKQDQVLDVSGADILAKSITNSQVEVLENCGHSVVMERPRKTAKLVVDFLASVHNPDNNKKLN", "assay": "competitive ABPP, rat brain membrane proteome", "type": "biochemical", "conditions": "rat brain serine hydrolase activities, full ABPP gel", "outline": "(§1)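 Brain (mouse or rat) or mouse lung proteomes were preincubated with the test compound, then treated with the serine hydrolase probe FP-Rh. Samples were separated by SDS-PAGE and read by in-gel fluorescence scanning. Inhibition was taken as reduced FP-Rh labelling of MAGL, ABHD6, FAAH or CES bands, and IC50 values were calculated from quantified gel bands. Three independent experiments.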"}, "FAAH [1]": {"biological_target": "T2, FAAH (Rattus norvegicus, UniProt P97612)", "T2 sequence (P97612 1-579)": "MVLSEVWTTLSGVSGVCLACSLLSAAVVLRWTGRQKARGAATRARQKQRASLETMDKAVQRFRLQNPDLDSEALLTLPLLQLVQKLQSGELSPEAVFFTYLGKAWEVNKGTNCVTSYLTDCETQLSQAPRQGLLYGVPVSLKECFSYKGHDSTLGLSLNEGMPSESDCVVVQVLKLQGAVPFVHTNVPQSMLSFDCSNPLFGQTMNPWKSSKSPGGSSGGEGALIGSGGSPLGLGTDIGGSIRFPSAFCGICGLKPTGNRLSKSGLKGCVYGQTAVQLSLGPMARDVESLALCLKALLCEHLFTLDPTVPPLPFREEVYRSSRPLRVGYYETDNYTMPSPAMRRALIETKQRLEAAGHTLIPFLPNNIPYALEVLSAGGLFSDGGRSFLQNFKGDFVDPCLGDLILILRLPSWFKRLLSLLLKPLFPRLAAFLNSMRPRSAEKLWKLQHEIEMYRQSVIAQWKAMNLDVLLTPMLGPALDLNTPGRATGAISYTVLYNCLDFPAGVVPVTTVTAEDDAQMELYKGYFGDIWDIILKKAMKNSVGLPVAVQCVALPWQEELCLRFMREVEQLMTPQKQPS", "assay": "competitive ABPP, rat brain membrane proteome", "type": "biochemical", "outline": "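Rat brain proteome pre-treated with test compound, then labelled with the serine hydrolase-directed fluorophosphonate-rhodamine (FP-Rh) activity-based probe. Proteins separated by SDS-PAGE and detected by in-gel fluorescence scanning. Inhibition scored as loss of FP-Rh labelling of the FAAH band. IC50 calculated from the gel-based ABPP data.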"}, "[2]": {"test_system": "carboxylesterase (CES) enzymes", "assay": "in vitro competitive ABPP in mouse lung proteomes", "type": "biochemical"}, "hFAAH": {"biological_target": "T3, hFAAH (Homo sapiens, UniProt O00519)", "T3 sequence (O00519 1-579)": "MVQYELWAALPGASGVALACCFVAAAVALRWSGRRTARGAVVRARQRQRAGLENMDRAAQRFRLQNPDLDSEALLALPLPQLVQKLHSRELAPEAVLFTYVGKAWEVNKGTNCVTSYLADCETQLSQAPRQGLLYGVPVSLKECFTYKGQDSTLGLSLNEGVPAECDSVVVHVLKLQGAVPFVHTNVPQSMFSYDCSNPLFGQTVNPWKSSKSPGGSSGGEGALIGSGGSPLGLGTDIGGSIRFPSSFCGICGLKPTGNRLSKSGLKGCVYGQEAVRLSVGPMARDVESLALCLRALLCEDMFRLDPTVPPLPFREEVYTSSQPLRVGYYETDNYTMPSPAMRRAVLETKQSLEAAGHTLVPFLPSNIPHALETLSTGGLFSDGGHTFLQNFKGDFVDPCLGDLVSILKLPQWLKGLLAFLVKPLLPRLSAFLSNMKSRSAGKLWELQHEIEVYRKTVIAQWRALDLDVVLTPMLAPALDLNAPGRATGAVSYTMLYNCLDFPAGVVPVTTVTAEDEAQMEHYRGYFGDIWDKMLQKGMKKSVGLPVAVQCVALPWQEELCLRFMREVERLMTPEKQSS", "assay": "substrate hydrolysis assay", "type": "biochemical"}, "MAGL [3]": {"biological_target": "T4, MAGL (Rattus norvegicus, UniProt Q8R431)", "T4 sequence (Q8R431 1-303)": "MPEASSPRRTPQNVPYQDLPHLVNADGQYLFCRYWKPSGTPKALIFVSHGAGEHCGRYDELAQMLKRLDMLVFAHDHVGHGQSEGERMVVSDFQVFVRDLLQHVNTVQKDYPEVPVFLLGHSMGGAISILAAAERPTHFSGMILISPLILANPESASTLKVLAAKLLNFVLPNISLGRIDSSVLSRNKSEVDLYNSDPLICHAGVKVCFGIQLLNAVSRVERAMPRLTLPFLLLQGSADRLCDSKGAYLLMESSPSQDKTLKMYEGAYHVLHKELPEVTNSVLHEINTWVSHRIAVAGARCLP", "assay": "competitive ABPP, rat brain membrane proteome", "type": "biochemical", "outline": "as §1"}, "FAAH [4]": {"biological_target": "T2, FAAH", "assay": "competitive ABPP of brain from KML29-treated rats", "type": "in vivo", "conditions": "Wistar rats, 1–40 mg kg^−1 i.p., 4 h", "outline": "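Wistar rats were injected i.p. with the test compound (1–40 mg kg−1) or vehicle. Vehicle was saline:emulphor:ethanol 18:1:1, with prolonged sonication and mild heating to dissolve. Rats were killed at 4 h. Brain, liver, lung and spleen proteomes were labelled with FP-Rh, separated by SDS-PAGE and scanned for in-gel fluorescence. Inhibition was scored as reduced probe labelling. n = 3 rats/group.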"}, "MAGL [5]": {"biological_target": "T5, MAGL (Mus musculus, UniProt O35678)", "T5 sequence (O35678 1-303)": "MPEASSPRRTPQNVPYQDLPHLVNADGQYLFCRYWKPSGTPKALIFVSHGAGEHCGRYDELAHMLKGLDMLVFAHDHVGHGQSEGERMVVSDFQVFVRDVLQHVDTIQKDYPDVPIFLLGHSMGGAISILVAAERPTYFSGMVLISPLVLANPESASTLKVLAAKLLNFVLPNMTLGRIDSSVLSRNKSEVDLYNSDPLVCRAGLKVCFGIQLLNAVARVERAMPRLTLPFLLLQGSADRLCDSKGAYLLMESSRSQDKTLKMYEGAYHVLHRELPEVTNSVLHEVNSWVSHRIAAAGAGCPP", "assay": "2-AG hydrolytic activity of brain tissue from treated mice", "type": "in vivo", "conditions": "KML29-treated mice, 1–40 mg kg^−1 p.o."}},
  "note": "Entries after “also recorded” stand apart in the source; their conditions may differ.",
  "data": [
    {"smiles": "O=C(OC(C(F)(F)F)C(F)(F)F)N1CCC(C(O)(c2ccc3c(c2)OCO3)c2ccc3c(c2)OCO3)CC1", "note": "[KML29]", "values": [
      {"measurement": "concentrations with inhibition of ABHD6", "setting": "ABHD6", "result": "> 1", "unit": "µM"},
      {"measurement": "FAAH inhibition / cross-reactivity (gel-based ABPP)", "setting": "FAAH [1]; rat brain proteome", "result": "no detectable cross-reactivity; also recorded: No inhibition of FAAH was detected"},
      {"measurement": "IC50", "setting": "FAAH [1]; read-out: IC50 (95% CI), rat FAAH, competitive ABPP, rat brain membrane proteome", "result": "> 50", "unit": "µM"},
      {"measurement": "cross-reactivity with CESs compared to JZL184", "setting": "[2]", "result": "much less cross-reactivity with CESs"},
      {"measurement": "AEA hydrolysis by hFAAH", "setting": "hFAAH", "result": "undiminished AEA hydrolysis up to 50 μM"},
      {"measurement": "selectivity for rat MAGL relative to rat ABHD6", "setting": "MAGL [3]; rat brain homogenates, competitive ABPP", "result": "> 20", "unit": "fold"},
      {"measurement": "inhibitor concentrations with selective inhibition of MAGL", "setting": "MAGL [3]; rat brain serine hydrolase activities, full ABPP gel", "result": "≤ 1", "unit": "µM"},
      {"measurement": "IC50", "setting": "MAGL [3]; read-out: IC50 (95% CI), rat MAGL, competitive ABPP, rat brain membrane proteome", "result": 0.043, "unit": "µM"},
      {"measurement": "cross-reactivity with brain FAAH", "setting": "FAAH [4]", "result": "without any detectable cross-reactivity"},
      {"measurement": "residual MAGL activity in brain proteomes (substrate assay)", "setting": "MAGL [5]", "result": "dose-dependent inhibition of MAGL"}
    ]}
  ]
}
